From ChEMBL document CHEMBL1121614, “Synthesis and antiallergy activity of 4-oxopyrano[3,2-b]indoles” (1980)
Active and inactive are the calls of the source. The rule behind the calls is not given here.

Experiments:
Rattus norvegicus [1] = assay: The compound was tested for inhibition of rat passive cutaneous anaphylaxis at 10 mg/kg dose after intraperitoneal administration; assay type: functional; conditions: ip
Rattus norvegicus [2] = assay: The compound was tested for inhibition of rat passive cutaneous anaphylaxis at 2.0 mg/kg dose after intraperitoneal administration; assay type: functional; conditions: ip
Rattus norvegicus [3] = assay: The compound was tested for inhibition of rat passive cutaneous anaphylaxis at 5.0 mg/kg dose after peroral administration; O means inactive; assay type: functional, organism-based; parameters: dose 5 mg/kg
In short: (§1)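 Rats were sensitized by intradermal injection of antiserum dilutions at several back sites. Drug was suspended in 1% gum tragacanth in saline and given po or ip 10–15 min before challenge with iv ovalbumin (1 mg in 1 mL saline with 0.25% Evans blue). At 30 min the wheal's mean orthogonal diameter was measured. Diameter was plotted against antiserum level and extrapolated to zero. Five rats per group.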

Rattus norvegicus [4] = assay: Inhibition of rat passive cutaneous anaphylaxis at 5.0 mg/kg dose after intraperitoneal administration; assay type: functional; conditions: ip; in short: as §1
Rattus norvegicus [5] = assay: Inhibition of rat passive cutaneous anaphylaxis at 5.0 mg/kg dose after peroral administration; assay type: functional; conditions: route oral; in short: as §1
Rattus norvegicus [6] = assay: Inhibition of rat passive cutaneous anaphylaxis at 1.0 mg/kg dose after intraperitoneal administration; assay type: functional; conditions: ip; in short: as §1
Rattus norvegicus [7] = assay: The compound was tested for inhibition of rat passive cutaneous anaphylaxis at 2.0 mg/kg dose after peroral administration; assay type: functional; conditions: route oral; in short: as §1
Rattus norvegicus [8] = assay: The compound was tested for inhibition of rat passive cutaneous anaphylaxis at 1 mg/kg dose after iv administration; assay type: functional
In short: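 Rat PCA by the iv route. Antiserum dilutions were injected intradermally on the back 48 h before iv challenge with 1 mg ovalbumin in 1 mL saline plus 0.25% Evans blue. Compound was dissolved, if needed, in slight molar excess NaHCO3 and diluted into the antigen solution. Wheal diameter was read at 30 min and extrapolated to zero antiserum by least squares. Groups of five.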

Rattus norvegicus [9] = assay: The compound was tested for inhibition of rat passive cutaneous anaphylaxis at 1.0 mg/kg dose after peroral administration; assay type: functional; conditions: route oral; in short: as §1

Row | SMILES | inhibition in vivo at 5 mg/kg (Rattus norvegicus [4]) [%] | inhibition in vivo at 5 mg/kg (Rattus norvegicus [5]) [%] | inhibition in vivo at 1 mg/kg (Rattus norvegicus [6]) [%] | also measured
1 | O=C(O)c1cc(=O)c2c(OCC(O)COc3cccc4oc(C(=O)O)cc(=O)c34)cccc2o1 [CROMOLYN SODIUM] | – | – | – | inhibition in vivo at 10 mg/kg (Rattus norvegicus [1]): 89%; inhibition in vivo at 2 mg/kg (Rattus norvegicus [2]): 50%; inhibition (Rattus norvegicus [3]): inactive
2 | Cn1c2c([N+](=O)[O-])cc([N+](=O)[O-])cc2c2oc(C(=O)O)cc(=O)c21 | 0 | 0 | – | –
3 | Cn1c2ccc(Cl)cc2c2oc(-c3nn[nH]n3)cc(=O)c21 | 100 | 33 | 46 | –
4 | Cc1ccc2c(c1)c1oc(C(=O)O)cc(=O)c1n2C | – | – | 18 | inhibition in vivo at 2 mg/kg (Rattus norvegicus [7]): 11%
5 | CCn1c2ccccc2c2oc(C(=O)Nc3nn[nH]n3)cc(=O)c21 | 100 | 1 | 12 | –
6 | O=C1c2ccccc2S(=O)(=O)c2cc(-c3nn[nH]n3)ccc21 [DOXANTRAZOLE] | – | 50 | 33 | inhibition in vivo at 10 mg/kg (Rattus norvegicus [1]): 97%
7 | Cn1c2ccc(Cl)cc2c2oc(C(=O)O)cc(=O)c21 | 23 | 2 | – | –
8 | Cn1c2c([N+](=O)[O-])cc([N+](=O)[O-])cc2c2oc(C(=O)Nc3nn[nH]n3)cc(=O)c21 | 48 | – | – | –
9 | Cc1ccc2c(c1)c1oc(-c3nn[nH]n3)cc(=O)c1n2C | 100 | 56 | 25 | –
10 | Cn1c2ccc([N+](=O)[O-])cc2c2oc(C(=O)O)cc(=O)c21 | 100 | 0 | 1 | –
11 | O=c1cc(-c2nn[nH]n2)oc2c3ccccc3n(-c3ccccc3)c12 | 100 | 32 | 61 | –
12 | Cn1c2ccccc2c2oc(C(=O)Nc3nn[nH]n3)cc(=O)c21 | 100 | 0 | 28 | –
13 | O=C(Nc1nn[nH]n1)c1cc(=O)c2c(o1)c1ccccc1n2-c1ccccc1 | 0 | 7 | – | –
14 | Cc1ccc2c(c1)c1oc(C(=O)Nc3nn[nH]n3)cc(=O)c1n2C | 100 | 0 | 33 | –
15 | Cn1c2ccccc2c2oc(C(=O)O)cc(=O)c21 | 100 | 96 | 30 | –
16 | CCn1c2ccccc2c2oc(-c3nn[nH]n3)cc(=O)c21 | 100 | 70 | 100 | –
17 | CCn1c2ccccc2c2oc(C(=O)O)cc(=O)c21 | – | – | 0 | inhibition in vivo at 1 mg/kg (Rattus norvegicus [8]): 100%; inhibition in vivo at 2 mg/kg (Rattus norvegicus [7]): 22%
18 | Cn1c2ccc([N+](=O)[O-])cc2c2oc(C(=O)Nc3nn[nH]n3)cc(=O)c21 | 100 | – | 42 | inhibition in vivo at 1 mg/kg (Rattus norvegicus [9]): 15%
19 | Cn1c2ccccc2c2oc(-c3nn[nH]n3)cc(=O)c21 | 100 | 39 | 87 | –
20 | O=C(O)c1cc(=O)c2c(o1)c1ccccc1n2-c1ccccc1 | – | – | 13 | inhibition in vivo at 1 mg/kg (Rattus norvegicus [8]): 100%; inhibition in vivo at 2 mg/kg (Rattus norvegicus [7]): 0%
21 | Cn1c2ccc(Cl)cc2c2oc(C(=O)Nc3nn[nH]n3)cc(=O)c21 | 100 | 6 | 38 | –
